We go through 3 molecules from ChEMBL document CHEMBL3425440, “ent-Kaurane Diterpenoids from Chinese Liverworts and Their Antitumor Activities through Michael Addition As Detected in Situ by a Fluorescence Probe” (J Med Chem, 2015).

The first test concerns DU-145. Kind of test: Cytotoxicity against human DU145 cells assessed as cell viability after 24 hrs by MTT assay. Conditions: DU-145, 24 h. The class given is functional, cell-based. In outline:
(§1)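 Cells grown to about 50−70% confluence at 37 °C, 5% CO2, then exposed to compounds 24 h (DMSO vehicle control, cisplatin positive control). MTT (5 mg/mL stock) added for 4 h, formazan dissolved in DMSO, absorbance read at 570 nm. IC50 derived from percent viability; at least three independent experiments, mean ± SD.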
A general note: Tetrazolium dyes change colour on reduction, which living cells bring about.
As usually defined, the IC50 is the concentration that inhibits the measured activity by half. As for `C=C1C(=O)[C@@]23CC[C@@H]4C(C)(C)CCC[C@@]4(C)[C@@H]2[C@@H](O)C[C@@H]1C3`, the IC50 came to 4.5 µM.
Turning to `C=C1[C@@H]2CC[C@H]3[C@]4(C)CCCC(C)(C)[C@H]4[C@@H](O)C[C@]3(C2)[C@@H]1O`, the IC50 was above 50 µM.
On to `C=C1[C@@H]2CC(=O)[C@H]3[C@]4(C)CCCC(C)(C)[C@H]4CC[C@]3(C2)[C@@H]1O`, for which the IC50 was above 50 µM.

Test system in the next test: not listed separately
Kind of test: Cytotoxicity against human T24 cells assessed as cell viability after 24 hrs by MTT assay. The class given is functional, cell-based. Conditions: T-24, 24 h. The gist of the method: as §1
Turning to `C=C1C(=O)[C@@]23CC[C@@H]4C(C)(C)CCC[C@@]4(C)[C@@H]2[C@@H](O)C[C@@H]1C3`, the IC50 came out at 2.1 µM.
Take `C=C1[C@@H]2CC[C@H]3[C@]4(C)CCCC(C)(C)[C@H]4[C@@H](O)C[C@]3(C2)[C@@H]1O`: the half-inhibitory concentration (IC50) was above 50 µM.
In the case of `C=C1[C@@H]2CC(=O)[C@H]3[C@]4(C)CCCC(C)(C)[C@H]4CC[C@]3(C2)[C@@H]1O`, the IC50 was above 50 µM.

For the next test, the system named is NCI-H1299. Kind of test: Cytotoxicity against human NCI-H1299 cells assessed as cell viability after 24 hrs by MTT assay. The format is functional, cell-based. Conditions: NCI-H1299, 24 h. The gist of the method: as §1
Turning to `C=C1C(=O)[C@@]23CC[C@@H]4C(C)(C)CCC[C@@]4(C)[C@@H]2[C@@H](O)C[C@@H]1C3`, the IC50 came out at 2.6 µM.
Still for that read-out and setting: in the case of `C=C1[C@@H]2CC[C@H]3[C@]4(C)CCCC(C)(C)[C@H]4[C@@H](O)C[C@]3(C2)[C@@H]1O` it was above 50 µM.
In the case of `C=C1[C@@H]2CC(=O)[C@H]3[C@]4(C)CCCC(C)(C)[C@H]4CC[C@]3(C2)[C@@H]1O`, the IC50 was above 50 µM.

Test system in another test: not listed separately
As to the kind of experiment: Cytotoxicity against human SH-SY5Y cells assessed as cell viability after 24 hrs by MTT assay. The class given is functional, cell-based.
Conditions: not given
The gist of the method: as §1
With `C=C1C(=O)[C@@]23CC[C@@H]4C(C)(C)CCC[C@@]4(C)[C@@H]2[C@@H](O)C[C@@H]1C3`, the IC50 was 0.7 µM.
As for `C=C1[C@@H]2CC[C@H]3[C@]4(C)CCCC(C)(C)[C@H]4[C@@H](O)C[C@]3(C2)[C@@H]1O`, the IC50 is above 50 µM.
In the case of `C=C1[C@@H]2CC(=O)[C@H]3[C@]4(C)CCCC(C)(C)[C@H]4CC[C@]3(C2)[C@@H]1O`, the IC50 is above 50 µM.

The subject of a further test is MDA-MB-231. As to the kind of experiment: Cytotoxicity against human MDA-MB-231 cells assessed as cell viability after 24 hrs by MTT assay. The format is functional, cell-based. Conditions: MDA-MB-231, 24 h. In outline: as §1
For `C=C1C(=O)[C@@]23CC[C@@H]4C(C)(C)CCC[C@@]4(C)[C@@H]2[C@@H](O)C[C@@H]1C3`, the IC50 amounted to 4.8 µM.
Regarding `C=C1[C@@H]2CC[C@H]3[C@]4(C)CCCC(C)(C)[C@H]4[C@@H](O)C[C@]3(C2)[C@@H]1O`, the IC50 is above 50 µM.
Still for that read-out and setting: the value for `C=C1[C@@H]2CC(=O)[C@H]3[C@]4(C)CCCC(C)(C)[C@H]4CC[C@]3(C2)[C@@H]1O` was above 50 µM.

Test system in a further test: not listed separately
Kind of test: Cytotoxicity against human Saos2 cells assessed as cell viability after 24 hrs by MTT assay. The format is functional, cell-based. Conditions: SAOS-2, 24 h. The gist of the method: as §1
`C=C1C(=O)[C@@]23CC[C@@H]4C(C)(C)CCC[C@@]4(C)[C@@H]2[C@@H](O)C[C@@H]1C3`: the IC50 amounted to 1.4 µM.
The same measure, in the same setting: in the case of `C=C1[C@@H]2CC[C@H]3[C@]4(C)CCCC(C)(C)[C@H]4[C@@H](O)C[C@]3(C2)[C@@H]1O` it was above 50 µM; in that of `C=C1[C@@H]2CC(=O)[C@H]3[C@]4(C)CCCC(C)(C)[C@H]4CC[C@]3(C2)[C@@H]1O`, above 50 µM.

Test system in another test: not listed separately
Kind of test: Cytotoxicity against human SKOV3 cells assessed as cell viability after 24 hrs by MTT assay. Conditions: SK-OV-3, 24 h. The class given is functional, cell-based. The gist of the method:
as §1
For the molecule `C=C1C(=O)[C@@]23CC[C@@H]4C(C)(C)CCC[C@@]4(C)[C@@H]2[C@@H](O)C[C@@H]1C3`, the IC50 worked out at 1.7 µM.
With `C=C1[C@@H]2CC[C@H]3[C@]4(C)CCCC(C)(C)[C@H]4[C@@H](O)C[C@]3(C2)[C@@H]1O`, the IC50 was above 50 µM.
For `C=C1[C@@H]2CC(=O)[C@H]3[C@]4(C)CCCC(C)(C)[C@H]4CC[C@]3(C2)[C@@H]1O`, the IC50 was above 50 µM.

Test system in the next test: not listed separately
As to the kind of experiment: Cytotoxicity against human A172 cells assessed as cell viability after 24 hrs by MTT assay. The format is functional, cell-based. Conditions: A 172, 24 h. The gist of the method:
as §1
As for `C=C1C(=O)[C@@]23CC[C@@H]4C(C)(C)CCC[C@@]4(C)[C@@H]2[C@@H](O)C[C@@H]1C3`, the IC50 worked out at 3.2 µM.
As for `C=C1[C@@H]2CC[C@H]3[C@]4(C)CCCC(C)(C)[C@H]4[C@@H](O)C[C@]3(C2)[C@@H]1O`, the IC50 was above 50 µM.
`C=C1[C@@H]2CC(=O)[C@H]3[C@]4(C)CCCC(C)(C)[C@H]4CC[C@]3(C2)[C@@H]1O`: the IC50 was above 50 µM.

Test system in another test: not listed separately
As to the kind of experiment: Cytotoxicity against human HL60 cells assessed as cell viability after 24 hrs by MTT assay. The format is functional, cell-based. Conditions: HL-60, 24 h. The gist of the method:
as §1
On to `C=C1C(=O)[C@@]23CC[C@@H]4C(C)(C)CCC[C@@]4(C)[C@@H]2[C@@H](O)C[C@@H]1C3`, for which the IC50 turned out to be 0.9 µM.
Regarding `C=C1[C@@H]2CC[C@H]3[C@]4(C)CCCC(C)(C)[C@H]4[C@@H](O)C[C@]3(C2)[C@@H]1O`, the IC50 was above 50 µM.
For `C=C1[C@@H]2CC(=O)[C@H]3[C@]4(C)CCCC(C)(C)[C@H]4CC[C@]3(C2)[C@@H]1O`, the IC50 was above 50 µM.

Test system in a further test: not listed separately
Kind of test: Cytotoxicity against human RWPE1 cells assessed as cell viability after 24 hrs by MTT assay. Conditions: RWPE-1, 24 h. The class given is cell-based. The gist of the method:
as §1
Turning to `C=C1C(=O)[C@@]23CC[C@@H]4C(C)(C)CCC[C@@]4(C)[C@@H]2[C@@H](O)C[C@@H]1C3`, the IC50 was found to be 5.2 µM.
As for `C=C1[C@@H]2CC[C@H]3[C@]4(C)CCCC(C)(C)[C@H]4[C@@H](O)C[C@]3(C2)[C@@H]1O`, the IC50 is above 50 µM.
Regarding `C=C1[C@@H]2CC(=O)[C@H]3[C@]4(C)CCCC(C)(C)[C@H]4CC[C@]3(C2)[C@@H]1O`, the IC50 was above 50 µM.

The test system of the next test is LNCaP. As to the kind of experiment: Cytotoxicity against human LNCAP cells assessed as cell viability after 24 hrs by MTT assay. The class given is functional, cell-based.
Conditions: not given
In outline: as §1
With `C=C1C(=O)[C@@]23CC[C@@H]4C(C)(C)CCC[C@@]4(C)[C@@H]2[C@@H](O)C[C@@H]1C3`, the IC50 amounted to 2.5 µM.
With `C=C1[C@@H]2CC[C@H]3[C@]4(C)CCCC(C)(C)[C@H]4[C@@H](O)C[C@]3(C2)[C@@H]1O`, the IC50 was above 50 µM.
On the same count and under the same terms, in the case of `C=C1[C@@H]2CC(=O)[C@H]3[C@]4(C)CCCC(C)(C)[C@H]4CC[C@]3(C2)[C@@H]1O` it was above 50 µM.

Another test relates to LoVo. As to the kind of experiment: Cytotoxicity against human LoVo cells assessed as cell viability after 24 hrs by MTT assay. The class given is functional, cell-based.
Conditions: not given
The gist of the method:
as §1
On to `C=C1C(=O)[C@@]23CC[C@@H]4C(C)(C)CCC[C@@]4(C)[C@@H]2[C@@H](O)C[C@@H]1C3`, for which the IC50 turned out to be 1.4 µM.
On to `C=C1[C@@H]2CC[C@H]3[C@]4(C)CCCC(C)(C)[C@H]4[C@@H](O)C[C@]3(C2)[C@@H]1O`, for which the IC50 is above 50 µM.
On the same count and under the same terms, the value for `C=C1[C@@H]2CC(=O)[C@H]3[C@]4(C)CCCC(C)(C)[C@H]4CC[C@]3(C2)[C@@H]1O` was above 50 µM.

Another test concerns K562. As to the kind of experiment: Cytotoxicity against human K562 cells assessed as cell viability after 24 hrs by MTT assay. The class given is functional, cell-based. Conditions: K562, 24 h. The gist of the method: as §1
Take `C=C1C(=O)[C@@]23CC[C@@H]4C(C)(C)CCC[C@@]4(C)[C@@H]2[C@@H](O)C[C@@H]1C3`: the IC50 turned out to be 1.5 µM.
With `C=C1[C@@H]2CC[C@H]3[C@]4(C)CCCC(C)(C)[C@H]4[C@@H](O)C[C@]3(C2)[C@@H]1O`, the IC50 was above 50 µM.
Regarding `C=C1[C@@H]2CC(=O)[C@H]3[C@]4(C)CCCC(C)(C)[C@H]4CC[C@]3(C2)[C@@H]1O`, the IC50 is above 50 µM.

Test system in another test: not listed separately
As to the kind of experiment: Cytotoxicity against human PC3 cells assessed as cell viability after 24 hrs by MTT assay. The class given is functional, cell-based. Conditions: PC-3, 24 h. The gist of the method:
as §1
On to `C=C1C(=O)[C@@]23CC[C@@H]4C(C)(C)CCC[C@@]4(C)[C@@H]2[C@@H](O)C[C@@H]1C3`, for which the IC50 was 1.9 µM.
As to `C=C1[C@@H]2CC[C@H]3[C@]4(C)CCCC(C)(C)[C@H]4[C@@H](O)C[C@]3(C2)[C@@H]1O`, the IC50 is above 50 µM.
With `C=C1[C@@H]2CC(=O)[C@H]3[C@]4(C)CCCC(C)(C)[C@H]4CC[C@]3(C2)[C@@H]1O`, the IC50 is above 50 µM.
